The nature of assay [1]: hit retest on RPL19A-GFP reporter strain – cell-based, S. cerevisiae, flow cytometry, cherry picks, mother/daughter gates, confirmation (AID 2270;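 active = GFP response below 50% of the DMSO control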). Particulars: 3 h, at 10 µM, stronger effect = lower value, 100 = same GFP as DMSO wells. Background: Flow cytometry measures light scatter and fluorescence of single cells or particles in a stream.
The nature of assay [2]: yeast TOR pathway reporter LAP4-GFP change – cell-based, cherry picks, flow cytometry, mother/daughter gates, confirmation (AID 2271;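 active = GFP response above 150% of the DMSO control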;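 note: ratio of sample to DMSO plate mean so 100% equals DMSO level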). As to conditions: S. cerevisiae LAP4-GFP strain, 3 h, at 10 µM, stronger effect = higher value, 100 means same as DMSO control. The method, boiled down: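 Test system: GFP-fusion yeast strain. Medium: synthetic complete (SC) yeast growth medium. Timing: 3 h treatment at 30 °C with rotation. Measured by: GFP by flow cytometry. Control set: positive rapamycin (400 ng/mL), negative DMSO.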

Assay [3] is described as follows: TOR pathway reporter MEP2-GFP, retest of hits – S. cerevisiae, flow cytometry GFP, cherry picks, confirmation (AID 2272;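 active = GFP response above 150% of the DMSO control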;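 note: ratio of well signal to plate DMSO mean so 100% equals DMSO level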). Particulars: S. cerevisiae MEP2-GFP strain, 3 h, at 10 µM, stronger effect = higher value.
The nature of assay [4]: yeast AGP1-GFP fluorescence change, single-dose – cell-based, flow cytometry, S. cerevisiae, cherry picks, confirmation (AID 2273).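 Note: median GFP channel fluorescence over the whole cell population gate.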 As to conditions: S. cerevisiae AGP1-GFP strain, 3 h, at 10 µM.
A short description of assay [5]: TOR pathway CIT2 reporter hit retest – S. cerevisiae, GFP fusion, cherry picks, mother/daughter gates, confirmation (AID 2274). Particulars: S. cerevisiae CIT2-GFP strain, flow cytometry, 3 h, at 10 µM, stronger effect = higher value.
Setting [6] is: measured here: daughter cell gate.
[7] abbreviates: measured here: mother cell gate.
[8] abbreviates: measured here: daughter cell gate response.
Setting [9] is: measured here: mother cell gate response.

Activity calls are given as the source filed them.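 Rule for the calls, unless noted: active = GFP response above 150% of the DMSO level; inconclusive = fewer than 70 events counted for a yeast strain; inactive = the rest.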

As for `Cc1cc(/C=C2/SC(=S)N(c3cccc(Cl)c3)C2=O)c(C)n1-c1cccnc1`, the GFP response vs DMSO in assay [1] is 107% (inactive); in assay [1] (setting [6]), 106%; in assay [1] (setting [7]), 108%; in assay [3], 135% (inactive). For the same compound, the GFP response relative to DMSO in assay [2] was 133% (inactive); in assay [2] (setting [8]), 125%; in assay [2] (setting [9]), 136%. In addition, the GFP response, % of DMSO in assay [4] was 110% (inactive); in assay [5], 118% (inactive); in assay [5] (setting [6]), 117%; in assay [5] (setting [7]), 117%.
Regarding `Cc1ccc(Nc2c(-c3ccccn3)nc3ccc(C)cn23)cc1`, the GFP response vs DMSO in assay [1] was 97.4% (inactive); in assay [1] (setting [6]), 106%; in assay [1] (setting [7]), 98.6%; in assay [3], 108% (inactive). For the same compound, the GFP response relative to DMSO in assay [2] is 148% (inactive); in assay [2] (setting [8]), 137%; in assay [2] (setting [9]), 153%. The GFP response, % of DMSO in assay [4] was 82.9% (inactive); in assay [5] it was 105% (inactive); in assay [5] (setting [6]), 121%; in assay [5] (setting [7]), 93.3%.
As for `O=S(=O)(c1ccccc1)c1ccc(C(F)(F)F)cn1`, the GFP response vs DMSO in assay [1] is 97.6% (inactive); in assay [1] (setting [6]) it was 98.3%; in assay [1] (setting [7]), 97.8%; in assay [3], 101% (inactive). Moreover, the results for the GFP response relative to DMSO in assay [2], in assay [2] (setting [8]) and in assay [2] (setting [9]) were 96.1% (inactive), 95.1% and 95.1%, respectively. Further, the GFP response, % of DMSO in assay [4] was 101% (inactive); in assay [5] it was 95.9% (inactive); in assay [5] (setting [6]), 96.8%; in assay [5] (setting [7]), 95.7%.
Take `CCOc1ccc2nc(SCC(=O)NCC3CCCO3)c(C#N)cc2c1` (centres undefined): the GFP response vs DMSO in assay [1] was 97.8% (inactive); in assay [1] (setting [6]), 95.9%; in assay [1] (setting [7]), 99.2%; in assay [3] it was 97.8% (inactive). Also, the GFP response relative to DMSO in assay [2] is 99.8% (inactive); in assay [2] (setting [8]) it was 100%; in assay [2] (setting [9]), 101%. Moreover, the GFP response, % of DMSO in assay [4] was 96.3% (inactive); in assay [5], 90% (inactive); in assay [5] (setting [6]), 91.5%; in assay [5] (setting [7]), 88%.
On to `O=C(O)c1ccn2c(C(=O)c3ccccc3)c(-c3ccccc3)cc2c1`, for which the GFP response vs DMSO in assay [1] is 91.1% (inactive); in assay [1] (setting [6]), 88.6%; in assay [1] (setting [7]) it was 95.4%; in assay [3] it was 94.1% (inactive). In addition, the GFP response relative to DMSO in assay [2] was 113% (inactive); in assay [2] (setting [8]), 112%; in assay [2] (setting [9]), 116%. In addition, the GFP response, % of DMSO in assay [4] is 88.2% (inactive); in assay [5] it was 96.9% (inactive); in assay [5] (setting [6]), 95.4%; in assay [5] (setting [7]), 97.3%.
As to `COc1ccc(CNC(=O)c2c(O)c3ccccc3n(C)c2=O)cc1OC`, the GFP response vs DMSO in assay [1] is 96.9% (inactive); in assay [1] (setting [6]), 97.8%; in assay [1] (setting [7]) it was 96.7%; in assay [3] it was 110% (inactive). Further, the GFP response relative to DMSO was 90.6% (inactive) in assay [2], 92.9% in assay [2] (setting [8]) and 91.3% in assay [2] (setting [9]). The GFP response, % of DMSO in assay [4] is 99.1% (inactive); in assay [5] it was 103% (inactive); in assay [5] (setting [6]), 105%; in assay [5] (setting [7]), 103%.
On to `Cn1c(=O)c(C(=O)NC2CCCCCCC2)c(O)c2ccccc21`, for which the GFP response vs DMSO in assay [1] was 101% (inactive); in assay [1] (setting [6]), 102%; in assay [1] (setting [7]), 103%; in assay [3] it was 95.7% (inactive). The GFP response relative to DMSO was 93.8% (inactive) in assay [2], 94.1% in assay [2] (setting [8]) and 96.2% in assay [2] (setting [9]). The GFP response, % of DMSO in assay [4] is 98.9% (inactive); in assay [5], 107% (inactive); in assay [5] (setting [6]), 105%; in assay [5] (setting [7]), 111%.
For `Cc1ccc(Sc2ccc([N+](=O)[O-])cc2[N+](=O)[O-])nc1`, the GFP response vs DMSO in assay [1] is 99.7% (inactive); in assay [1] (setting [6]), 101%; in assay [1] (setting [7]) it was 100%; in assay [3], 97.8% (inactive). Further, the GFP response relative to DMSO was 103% (inactive) in assay [2], 100% in assay [2] (setting [8]) and 105% in assay [2] (setting [9]). The GFP response, % of DMSO in assay [4] is 97.4% (inactive); in assay [5] it was 104% (inactive); in assay [5] (setting [6]) it was 99.7%; in assay [5] (setting [7]) it was 105%.
Turning to `O=[N+]([O-])/C=C/c1cn(Cc2ccc(Cl)cc2)c2ccccc12`, the GFP response vs DMSO in assay [1] was 105% (inactive); in assay [1] (setting [6]), 102%; in assay [1] (setting [7]) it was 103%; in assay [3], 100% (inactive). In addition, the GFP response relative to DMSO in assay [2] is 95% (inactive); in assay [2] (setting [8]) it was 95.6%; in assay [2] (setting [9]), 96.2%. The GFP response, % of DMSO in assay [4] was 98.3% (inactive); in assay [5], 106% (inactive); in assay [5] (setting [6]) it was 106%; in assay [5] (setting [7]), 102%.
Regarding `CCn1c(=O)c(C(=O)NCc2ccc(OC)c(OC)c2)c(O)c2ccccc21`, the GFP response vs DMSO in assay [1] is 97.6% (inactive); in assay [1] (setting [6]), 99.1%; in assay [1] (setting [7]), 99.2%; in assay [3] it was 100% (inactive). In addition, the GFP response relative to DMSO was 94.1% (inactive) in assay [2], 92.8% in assay [2] (setting [8]) and 94% in assay [2] (setting [9]). The GFP response, % of DMSO is 103% (inactive) in assay [4], 105% (inactive) in assay [5], 106% in assay [5] (setting [6]) and 106% in assay [5] (setting [7]).
As for `Cc1ccc(-c2nc(NC(=O)c3nn(C)cc3[N+](=O)[O-])sc2C)cc1C`, the GFP response vs DMSO in assay [1] is 101% (inactive); in assay [1] (setting [6]), 101%; in assay [1] (setting [7]), 102%; in assay [3], 97.5% (inactive). In addition, the GFP response relative to DMSO was 95.3% (inactive) in assay [2], 92.2% in assay [2] (setting [8]) and 99.5% in assay [2] (setting [9]). Further, the GFP response, % of DMSO is 95.4% (inactive) in assay [4], 93.5% (inactive) in assay [5], 94.6% in assay [5] (setting [6]) and 93.3% in assay [5] (setting [7]).
For the compound `CC1=CC(=O)C(C(C)C)=C/C1=N/OS(=O)(=O)c1ccccc1`, the GFP response vs DMSO in assay [1] was 78.6% (inactive); in assay [1] (setting [6]) it was 51.6%; in assay [1] (setting [7]), 71.3%; in assay [3], 127% (inactive). Moreover, the GFP response relative to DMSO in assay [2] was 271% (active); in assay [2] (setting [8]), 175%; in assay [2] (setting [9]) it was 270%. For the same compound, the GFP response, % of DMSO is 118% (inactive) in assay [4], 99.7% (inactive) in assay [5], 111% in assay [5] (setting [6]) and 83.8% in assay [5] (setting [7]).
As to `CCn1c(=O)c(C(=O)NCCCO)c(O)c2ccccc21`, the GFP response vs DMSO in assay [1] was 102% (inactive); in assay [1] (setting [6]), 101%; in assay [1] (setting [7]) it was 102%; in assay [3], 114% (inactive). The GFP response relative to DMSO in assay [2] is 111% (inactive); in assay [2] (setting [8]), 111%; in assay [2] (setting [9]) it was 112%. The GFP response, % of DMSO in assay [4] was 99.1% (inactive); in assay [5], 106% (inactive); in assay [5] (setting [6]), 105%; in assay [5] (setting [7]) it was 107%.
`Cc1ccc(C(C[N+](=O)[O-])n2nc(C)cc2C)cc1` (centres undefined): the GFP response vs DMSO in assay [1] is 97% (inactive); in assay [1] (setting [6]) it was 101%; in assay [1] (setting [7]) it was 93.6%; in assay [3], 103% (inactive). Further, the GFP response relative to DMSO is 120% (inactive) in assay [2], 120% in assay [2] (setting [8]) and 125% in assay [2] (setting [9]). Further, the GFP response, % of DMSO in assay [4] is 102% (inactive); in assay [5] it was 90.9% (inactive); in assay [5] (setting [6]), 95.2%; in assay [5] (setting [7]), 87.8%.

For the origin of these results see PubChem BioAssay.
